Compounds with a hit are over-represented: about 3.1% of the library has one in this group of screens.
miR122 inh: blocks miR-122 activity in Huh7 sensor cells; Huh7 miR-122 Renilla luciferase sensor, 48 h; neutral wells = 0, positive control = 100; hit rate 0.3% among 340,000; activation (reporter increase), % at 12.5 µM;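 active = mean replicate activation score at least 90 and every replicate individually at or above 90; inconclusive = only one of the two criteria met; inactive = neither criterion met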;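 note: higher luciferase means less miR-122 activity so hits act as miR-122 inhibitors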
HIV Env fusion: inhibitors of HIV Env-mediated cell fusion; inhibition, % at 12.3 µM; AID 651610; hit rate 1.1% among 360,000; HeLa-JRFL Env/CEM21 cell fusion, luciferase;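 active = mean replicate inhibition score of at least 50 and every replicate individually at or above 50; inconclusive = only one of the two criteria met; inactive = mean below 50 and not all replicates reaching 50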;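 note: 0% = plate neutral controls and 100% = maraviroc near 300 nM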
Ecoli rRNA inh: inhibits bacterial ribosomal RNA function over humanized ribosomes; E. coli WT GFP vs humanized-ribosome RFP mutants, fluorescence, 24 h; active compounds read low; DMSO median 0, no signal -100; GFP signal change (wild-type ribosome), % (test concentration not listed); hit rate 1.6% among 350,000; AID 720706;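 active = significant combined selectivity score with lowered wild-type GFP, culture density cut under 30%, mutant RFP and density less affected; inactive = any of these conditions unmet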
CFTR F508del cor: correctors of CFTR F508del function in bronchial epithelial cells; hit rate 0.36% among 350,000; activity (quench increase), % at 7.58 µM; AID 720511; CFBE cells, YFP halide quenching; stimulated with forskolin plus potentiator P3; % fluorescence drop versus neutral controls;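 active = mean added fluorescence quench of at least 8% versus neutral control, with both replicates also reaching 8%; inconclusive = only one of the mean or replicate conditions met; inactive = mean below 8% and not both replicates reaching 8%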;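 note: cells transiently co-express mutant CFTR-F508del with the halide-sensitive YFP; corrector assay measuring rescue of mutant channel to the surface after 24 h compound exposure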
Cneo AK release: Cryptococcus neoformans lysis via adenylate kinase release; C. neoformans lysis, adenylate kinase release luminescence, 4 h; normalised: neutral wells 0, clomiphene wells 100; hit rate 0.2% among 360,000; AID 651654; lysis activity, % at 15 µM;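 active = mean lysis activity across replicates of at least 80%, whatever share of replicates individually reach that level; inactive = mean lysis activity below 80%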
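Material – Cryptococcus neoformans yeast cells · Quantity – 5 × 10^6 yeast cells/mL · Buffer or medium – YPD medium · Compound – single dose · Timing – 4 h static compound exposure, 37 °C, read 1 h post-reagent · Signal – adenylate kinase release luminescence · Read-out basis – lysis from increased AK signal · Benchmarks – Clomiphene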
INS-1E GSIS act: primary screen for activators of insulin secretion dependent on glucose, INS-1E cells, GLuc reporter luminescence | INS-1E GLuc reporter insulin secretion, 2-3 h | activation, % at 16.6 µM | hit rate 0.61% among 370,000 | AID 743287;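 active = lowest replicate activation of at least 40%, so every replicate reaches that level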;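 note: 0% = median of neutral control wells and 100% = median of IBMX positive control wells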
* marks the source's active call; other numbers are inactive results; u = inconclusive; x = no result shown; [ ] = dose if it differs, or a comment.

SMILES	miR122 inh	HIV Env fusion	Ecoli rRNA inh	CFTR F508del cor	Cneo AK release	INS-1E GSIS act
CCN(CC)S(=O)(=O)c1cc(C(=O)N(C)CC(=O)Nc2ccc(Cl)cc2)ccc1Cl	168.4*	21.8	-50.1	x	x	-45.7
CNC(=S)N(CCc1c(C)[nH]c2ccccc12)Cc1ccco1	-2.1	-0.4	-20.0*	-2.0	x	32.0
Cn1c(SCc2cccc(Cl)c2)nc(C(F)(F)F)cc1=O	15.6	x	-2.8	2.8	-4.1	3.6
CCN(CC)c1ccc(N=Cc2ccccc2[N+](=O)[O-])cc1	2.1	-9.8	-31.7*	x	-0.4	x
COc1ccc(NC(=O)Nc2ccc3c(c2)C(=O)N([C@@H](C)CO)C[C@@H](C)[C@@H](CN(C)C(=O)CCCN(C)C)OCCCC[C@H](C)O3)cc1	3.4[16.7 µM]	u	1.6	-0.5	0.1	2.5
CCCc1cc2c(OC)ccc(O)c2c(=O)n1C	x	18.7	14.0	-0.7	x	53.3*
O=C(COc1ccccc1Br)Nc1ccc(S(=O)(=O)N2CCCC2)cc1	-11.8	-21.1	-23.2*	-2.1	0.4	1.2
COc1ccc(NC(=O)N(C)C[C@H]2OCCCC[C@@H](C)Oc3ccc(NS(C)(=O)=O)cc3C(=O)N([C@@H](C)CO)C[C@H]2C)cc1	0.8[16.7 µM]	-14.1[16.7 µM]	-1.5	1.1	-1.1	7.2
O=S(=O)(c1ccccc1)N1CCN=C1SCc1cccc(Cl)c1	x	28.5	-22.6*	x	x	1.1
COCC(=O)Nc1ccc2c(c1)OC[C@H](C)N(CC1CC1)C[C@@H](C)[C@@H](OC)CN(C)C2=O	x	18.7[16.7 µM]	2.7	-1.9	-3.2	5.8
O=C(c1ccccc1F)N1CC[C@@H]2[C@@H](CO)Nc3ccc(C#Cc4ccc(F)cc4)cc3[C@@H]21	-2.7[16.7 µM]	x	-2.1	1.7	70.7	10.4
CCCCC(O)(CCCC)C(=O)NN(C(=O)OCC)c1ccccc1	x	-42.8	x	x	x	7.3
Cc1cc(C)c2oc(C(=O)NC3CCS(=O)(=O)C3)cc(=O)c2c1 (centres undefined)	-2.7	0.5	0.5	0.8	-1.1	7.8
O=C(c1ccccc1)N(Cc1ccccc1)c1ccccn1	0.6	-261.6	x	x	-1.5	x
CO[C@H]1CN(C)C(=O)c2cc(NC(C)=O)ccc2OC[C@H](C)N(Cc2cccc(F)c2)C[C@@H]1C	x	30.7[16.7 µM]	-0.7	-0.6	86.8*	7.0
COc1cc(/C=C/C(=O)OCC(=O)NC(=O)NC(C)C)ccc1OCC#N	22.7	11.7	x	x	2.6	21.2
O=C1O[C@H](c2ccccc2)[C@H](c2ccccc2)N2[C@H]1[C@@H](C(=O)N1CCCCCCC1)[C@]1(C(=O)Nc3ccc(C#CC4=CCCCC4)cc31)[C@H]2c1ccccc1OCCO	x	7.2[16.7 µM]	x	-1.9	-1.9	x
CC(C)NC(=O)Nc1ccc2c(c1)C(=O)N([C@H](C)CO)C[C@H](C)[C@H](CN(C)CC1CCCCC1)OCCCC[C@H](C)O2	-8.5[16.7 µM]	-22.1[16.7 µM]	1.9	1.6	3.3	12.0
CC(C)(C)c1ccc(OCCC(=O)Nc2cccc(S(=O)(=O)N3CCOCC3)c2)cc1	x	74.8*	-1.6	3.4	-1.6	-40.9
O=C(COc1ccc2ccccc2c1)Nc1nccs1	x	-7.9	-21.5*	0.7	x	-3.8
Cc1ccc(C2NC(=O)c3ccccc3N2)c(C)c1 (centres undefined)	14.5	-47.4	12.9	10.9*	x	x
O=C(COc1ccc(C(=O)NCc2cccnc2)cc1)Nc1cccc(C(F)(F)F)c1	-2.1	40.0	-22.9*	-3.4	0.7	-41.1
Cc1cc2c(cc(C(=O)OC(C)C(=O)NCc3ccc(F)cc3)n2C)o1 (centres undefined)	2.3	x	0.7	28.9*	-1.5	1.8
Cc1ccc(NC(=O)CSc2ccccc2)cc1S(=O)(=O)N1CCOCC1	9.5	10.6	-13.8	4.5	-7.5	2.9
N#CCCn1c2ccccc2c2nc3ccccc3nc21	-4.8	x	x	x	2.1	40.9*
SMILES	miR122 inh	HIV Env fusion	Ecoli rRNA inh	CFTR F508del cor	Cneo AK release	INS-1E GSIS act
CO[C@H]1CN(C)C(=O)c2ccc(NS(C)(=O)=O)cc2OC[C@@H](C)N(Cc2nccs2)C[C@H]1C	x	-9.3[16.7 µM]	-1.2	2.4	-0.5	-5.8
CSc1nc(C)c(C(=O)Nc2ccccc2)c(C)c1C#N	-2.1	x	-21.0*	-1.4	3.0	-44.6
C[C@@H]1CNC(=O)c2c(C(=O)N(C)Cc3ccccc3)ncn21	x	137.1*	14.3	1.3	x	-35.1
CCCCCCCCCCn1c2c(c(=N)c3c1CCC3)CCC2	-66.2	69.2*	x	x	-0.1	338.7*
CC(C)(C)C1CCC(=NNc2nc3ccccc3[nH]2)CC1 (centres undefined)	0.7	-4.9	-23.0*	0.7	x	-23.1
COc1ccc(NC(=S)NCCCN2CCN(C3CCCCC3)CC2)cc1	-2.1	62.8*	31.9	-1.5	-3.9	-6.3
C[C@H]1CN([C@@H](C)CO)C(=O)CCCn2nncc2CO[C@@H]1CN(C)C(=O)CCCN(C)C	-3.5[16.7 µM]	x	1.2	3.1	0.2	7.6
C[C@@H]1CN([C@@H](C)CO)C(=O)Cc2cc(NS(C)(=O)=O)ccc2O[C@H]1CN(C)C(=O)Nc1cccc2ccccc12	2.9[16.7 µM]	-2.5[16.7 µM]	3.3	-1.5	0.6	16.2
CCN(CC)c1ccc(N)cc1S(=O)(=O)Nc1ccccc1OC	27.1	9.6	3.6	0.9	-7.2	x
COCC(=O)Nc1ccc2c(c1)OC[C@H](C)N(Cc1ccccc1OC)C[C@H](C)[C@@H](OC)CN(C)C2=O	x	x	0.8	1.8	x	-1.9
C[C@H](CO)N1C[C@H](C)[C@H](CN(C)C(=O)Nc2ccccc2)OCCCC[C@H](C)Oc2ccc(NC(=O)c3ccncc3)cc2C1=O	-2.1[16.7 µM]	3.8[16.7 µM]	1.1	-1.1	48.7	-5.1
CCOC1=C2CN(S(=O)(=O)c3ccc(C)cc3)CC[C@@H]2N(S(=O)(=O)c2ccc(C)cc2)[C@H](c2ccccc2)C1	-3.6	-19.5	7.9	12.0*	0.9	-8.0
COc1ccc(-c2cnc3c(c2)C(=O)N([C@H](C)CO)C[C@@H](C)[C@@H](CN(C)C(=O)C2CCCCC2)O3)cc1	-24.6[16.7 µM]	x	1.0	-0.9	13.7	-8.7
CCN(CC)S(=O)(=O)c1ccc(NS(=O)(=O)c2ccc(C)c(C)c2)cc1	182.9*	-87.5	x	x	0.0	x
CN(Cc1ccccc1)C(=O)c1ccccc1C(=O)OCC(=O)N(Cc1ccccc1)C(C)(C)C	3.0	-53.6	-23.8	1.1	-0.4	-67.1
C[C@@H]1CN([C@@H](C)CO)S(=O)(=O)c2ccc(C#CC3CC3)cc2O[C@H]1CN(C)C(=O)c1ccncc1	0.6[16.7 µM]	-13.8[16.7 µM]	-12.6	-0.6	1.5	-8.3

Screens: PubChem, Broad Institute
